{"source": "ChEMBL document CHEMBL2440093", "about": "“Discovery of 2-aryl-8-hydroxy (or methoxy)-isoquinolin-1(2H)-ones as novel EGFR inhibitor by scaffold hopping” (Bioorg Med Chem, 2013)"}
{"molecular_target": "Epidermal growth factor receptor (Homo sapiens, UniProt P00533)", "sequence (P00533 whole entry)": "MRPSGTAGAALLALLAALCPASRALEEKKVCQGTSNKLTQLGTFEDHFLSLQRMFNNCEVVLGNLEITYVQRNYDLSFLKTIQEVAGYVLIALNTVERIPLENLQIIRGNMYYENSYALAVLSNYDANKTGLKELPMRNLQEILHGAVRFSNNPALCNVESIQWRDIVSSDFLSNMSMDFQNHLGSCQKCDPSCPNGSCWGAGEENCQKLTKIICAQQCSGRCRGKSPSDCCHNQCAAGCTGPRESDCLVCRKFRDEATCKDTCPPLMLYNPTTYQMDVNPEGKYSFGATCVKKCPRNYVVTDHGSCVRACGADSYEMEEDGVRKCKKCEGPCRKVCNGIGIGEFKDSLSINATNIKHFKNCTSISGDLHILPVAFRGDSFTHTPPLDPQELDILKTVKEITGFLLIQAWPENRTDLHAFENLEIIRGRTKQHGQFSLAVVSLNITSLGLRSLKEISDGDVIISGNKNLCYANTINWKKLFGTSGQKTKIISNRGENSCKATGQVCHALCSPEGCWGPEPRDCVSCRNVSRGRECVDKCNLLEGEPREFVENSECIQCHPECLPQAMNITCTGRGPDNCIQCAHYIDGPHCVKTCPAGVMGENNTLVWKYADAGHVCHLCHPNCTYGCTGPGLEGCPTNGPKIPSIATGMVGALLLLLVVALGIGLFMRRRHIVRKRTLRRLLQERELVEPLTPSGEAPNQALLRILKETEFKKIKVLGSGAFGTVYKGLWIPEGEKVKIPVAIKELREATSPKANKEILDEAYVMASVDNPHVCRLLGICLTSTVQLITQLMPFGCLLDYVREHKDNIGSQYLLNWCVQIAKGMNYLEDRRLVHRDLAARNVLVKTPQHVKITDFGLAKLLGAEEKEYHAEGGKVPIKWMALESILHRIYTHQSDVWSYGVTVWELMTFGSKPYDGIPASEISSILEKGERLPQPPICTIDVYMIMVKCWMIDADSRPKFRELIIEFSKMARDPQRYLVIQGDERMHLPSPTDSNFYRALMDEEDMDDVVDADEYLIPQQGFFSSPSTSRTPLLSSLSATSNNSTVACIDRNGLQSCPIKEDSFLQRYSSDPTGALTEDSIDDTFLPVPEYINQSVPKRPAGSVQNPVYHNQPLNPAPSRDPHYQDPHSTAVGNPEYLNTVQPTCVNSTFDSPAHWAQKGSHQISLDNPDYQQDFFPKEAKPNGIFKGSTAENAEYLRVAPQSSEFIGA", "assay": "Inhibition of EGFR in shed membrane vesicles of human A431 cells using poly-Glu-Tyr as substrate after 30 mins by ELISA", "assay_type": "cell membranes, A-431", "conditions": "not given", "units": {"IC50": "µM"}}
{"compound": "C#Cc1cccc(-n2ccc3cc(OC)cc(OC)c3c2=O)c1", "IC50": 3.51}
{"compound": "COc1cc(OC)c2c(=O)n(-c3ccc(F)c(Cl)c3)ccc2c1", "IC50": 5.49}
{"compound": "COc1cc(OC)c2c(=O)n(-c3cccc(C(=O)N4CCCCC4)c3)ccc2c1", "IC50": 2.12}
{"compound": "C#Cc1cccc(-n2ccc3cc(OC)cc(O)c3c2=O)c1", "IC50": 3.06}
{"compound": "COc1cc(O)c2c(=O)n(-c3cccc(C(=O)N4CCCCC4)c3)ccc2c1", "IC50": 1.38}
{"compound": "COc1cc2c(c(OC)c1)C(=O)N(c1cccc(C(=O)N3CCCCC3)c1)CC2", "IC50": 1.23}
{"compound": "COc1cc(O)c2c(c1)CCN(c1cccc(C(=O)N3CCCCC3)c1)C2=O", "IC50": 1.18}
{"test_system": "A549", "assay": "Antiproliferative activity against human A549 cells after 72 hrs by MTT assay", "assay_type": "functional, cell-based", "conditions": "A549, 72 h", "units": {"IC50": "µM"}}
{"compound": "COc1cc(OC)c2c(=O)n(-c3ccccc3)ccc2c1", "IC50": 44.5}
{"compound": "C#Cc1cccc(-n2ccc3cc(OC)cc(OC)c3c2=O)c1", "IC50": 25.2}
{"compound": "COc1cc(OC)c2c(=O)n(-c3ccc(F)c(Cl)c3)ccc2c1", "IC50": 17.8}
{"compound": "COc1cc(OC)c2c(=O)n(-c3cccc(F)c3)ccc2c1", "IC50": 15.2}
{"compound": "COc1cc(OC)c2c(=O)n(-c3cccc(C(F)(F)F)c3)ccc2c1", "IC50": 23.3}
{"compound": "COc1cc(OC)c2c(=O)n(-c3cccc(C(=O)N4CCCCC4)c3)ccc2c1", "IC50": 18.6}
{"compound": "COc1cc(OC)c2c(=O)n(-c3cccc(C(N)=O)c3)ccc2c1", "IC50": 31.3}
{"compound": "C#Cc1cccc(-n2ccc3cc(OC)cc(O)c3c2=O)c1", "IC50": 15.9}
{"compound": "COc1cc(O)c2c(=O)n(-c3ccccc3)ccc2c1", "IC50": 27.9}
{"compound": "COc1cc(O)c2c(=O)n(-c3cccc(C(=O)N4CCCCC4)c3)ccc2c1", "IC50": 14.2}
{"compound": "COc1cc(O)c2c(=O)n(-c3cccc(C(N)=O)c3)ccc2c1", "IC50": 24.8}
{"compound": "COc1cc2c(c(OC)c1)C(=O)N(c1cccc(C(=O)N3CCCCC3)c1)CC2", "IC50": 23.4}
{"compound": "COc1cc(O)c2c(c1)CCN(c1cccc(C(=O)N3CCCCC3)c1)C2=O", "IC50": 13.2}
{"compound": "C=CC(=O)Nc1c(OC)cc(OC)c2c(=O)n(-c3cccc(C(=O)N4CCCCC4)c3)ccc12", "IC50": 14.7}
{"compound": "C=CC(=O)Nc1c(OC)cc(O)c2c(=O)n(-c3cccc(C(=O)N4CCCCC4)c3)ccc12", "IC50": 14.7}
{"compound": "COc1cc(O)c2c(=O)n(-c3cccc(C(=O)N4CCCCC4)c3)ccc2c1NC(=O)Nc1ccc(C(=O)N2CCN(C)CC2)cc1", "IC50": "> 100"}
{"compound": "COc1cc(O)c2c(=O)n(-c3cccc(C(=O)N4CCCCC4)c3)ccc2c1NC(=O)CCN1CCOCC1", "IC50": 13.1}
{"test_system": "A-431", "assay": "Antiproliferative activity against human A431 cells after 72 hrs by MTT assay", "assay_type": "functional, cell-based", "conditions": "A-431, 72 h", "in_short": "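A431 cells seeded in 96-well plates and held 24 h at 37 °C before exposure, with cell numbers set so controls stay in exponential growth. Compounds at final 100.0, 10.0, 1.0 and 0.1 μM for 72 h. MTT (5 mg/ml in PBS) added for 4 h, formazan pelleted and dissolved in DMSO, OD 570 nm. Three experiments in triplicate; IC50 from inhibition ratios.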", "units": {"IC50": "µM"}}
{"compound": "COc1cc(OC)c2c(=O)n(-c3ccccc3)ccc2c1", "IC50": 5.35}
{"compound": "C#Cc1cccc(-n2ccc3cc(OC)cc(OC)c3c2=O)c1", "IC50": 7.13}
{"compound": "COc1cc(OC)c2c(=O)n(-c3ccc(F)c(Cl)c3)ccc2c1", "IC50": 3.95}
{"compound": "COc1cc(OC)c2c(=O)n(-c3cccc(F)c3)ccc2c1", "IC50": 4.17}
{"compound": "COc1cc(OC)c2c(=O)n(-c3ccc(F)c(F)c3)ccc2c1", "IC50": 3.79}
{"compound": "COc1cc(OC)c2c(=O)n(-c3cccc(C(F)(F)F)c3)ccc2c1", "IC50": 14.8}
{"compound": "COc1cc(OC)c2c(=O)n(-c3cccc(C(=O)N4CCCCC4)c3)ccc2c1", "IC50": 15.3}
{"compound": "COc1cc(OC)c2c(=O)n(-c3cccc(C(N)=O)c3)ccc2c1", "IC50": 28.2}
{"compound": "COc1cc(OC)c2c(=O)n(Cc3ccccc3)ccc2c1", "IC50": 3.88}
{"compound": "C#Cc1cccc(-n2ccc3cc(OC)cc(O)c3c2=O)c1", "IC50": 4.44}
{"compound": "COc1cc(O)c2c(=O)n(-c3cccc(C(=O)N4CCCCC4)c3)ccc2c1", "IC50": 2.25}
{"compound": "COc1cc(O)c2c(=O)n(-c3cccc(C(N)=O)c3)ccc2c1", "IC50": 15.2}
{"compound": "COc1cc(O)c2c(=O)n(Cc3ccccc3)ccc2c1", "IC50": 8.29}
{"compound": "COc1cc2c(c(OC)c1)C(=O)N(c1cccc(C(=O)N3CCCCC3)c1)CC2", "IC50": 10.8}
{"compound": "COc1cc(O)c2c(c1)CCN(c1cccc(C(=O)N3CCCCC3)c1)C2=O", "IC50": 5.32}
{"compound": "C=CC(=O)Nc1c(OC)cc(O)c2c(=O)n(-c3cccc(C(=O)N4CCCCC4)c3)ccc12", "IC50": 5.3}
{"compound": "COc1cc(O)c2c(=O)n(-c3cccc(C(=O)N4CCCCC4)c3)ccc2c1NC(=O)Nc1ccc(C(=O)N2CCN(C)CC2)cc1", "IC50": 19.5}
{"compound": "COc1cc(O)c2c(=O)n(-c3cccc(C(=O)N4CCCCC4)c3)ccc2c1NC(=O)CCN1CCOCC1", "IC50": 11.4}
